# Molecular target: Melanin-concentrating hormone receptor 1 (Rattus norvegicus, UniProt P97639)
# Assay: Displacement of [125I]MCH from rat MCHR1 expressed in CHO cells after 1 hr by scintillation counting
# Type: cell-based
# Conditions: not given
# Outline: (§1)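 CHO cell membranes stably expressing human or rat MCHR1 incubated 1 h at room temperature with [125I]MCH(4−19) and compound at various concentrations. Filtration through GF/C glass filters, bound radioactivity counted by scintillation. IC50 from one experiment in duplicate.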
# Chain of Melanin-concentrating hormone receptor 1 (Rattus norvegicus, UniProt P97639) (P97639 whole entry): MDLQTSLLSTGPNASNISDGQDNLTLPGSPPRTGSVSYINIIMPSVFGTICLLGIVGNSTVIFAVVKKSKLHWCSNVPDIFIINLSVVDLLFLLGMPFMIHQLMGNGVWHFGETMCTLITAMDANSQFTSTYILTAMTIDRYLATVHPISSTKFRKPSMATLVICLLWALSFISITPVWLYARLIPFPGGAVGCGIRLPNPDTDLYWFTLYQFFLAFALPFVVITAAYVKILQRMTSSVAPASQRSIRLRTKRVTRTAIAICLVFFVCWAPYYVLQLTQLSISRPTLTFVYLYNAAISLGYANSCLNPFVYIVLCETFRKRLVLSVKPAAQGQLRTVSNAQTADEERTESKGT
row,SMILES,IC50 [nM]
1,Cc1c(NC(=O)c2ccc(-c3ccc(F)cc3)cc2)ccc2cc(CN3CCCC3)cnc12,1.7

# System: Mus musculus
# Assay: Antiobesity activity in MCHR1-deficient mouse assessed as inhibition of food intake at 10 mg/kg, po qd for 2 days
# Type: functional
# Conditions: 48 h
# Outline: (§2)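 Male MCHR1-deficient mice and wild-type littermates, 34 weeks old, on high-fat diet from 5 weeks of age, housed singly. Grouped by food intake days −5 to −1 and day −1 body weight. Oral dosing at 16:00 on days 0 and 1 in 0.5% methylcellulose suspension, 10 mL/kg, against vehicle controls; six mice per group.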
row,SMILES,inhibition in vivo at 10 mg/kg [%]
1,Cc1c(NC(=O)c2ccc(-c3ccc(F)cc3)cc2)ccc2cc(CN3CCCC3)cnc12,5.7

# System: not listed separately
# Assay: Solubility of the compound in JP2 solution at 10 mM
# Type: physicochemical
# Conditions: not given
# Outline: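 The 10 mM DMSO solution of compound was added to JP2 until opalescence appeared.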
row,SMILES,solubility [µg/mL]
1,O=C(Nc1ccc2cc(CN3CCCC3)cnc2c1)c1ccc(-c2ccc(F)cc2)cc1,1.5
2,O=C(Nc1ccc2c(c1)OCC(CN1CCCC1)=C2)c1ccc(-c2ccc(F)cc2)cc1,0.17

# System: Mus musculus
# Assay: Antiobesity activity in high-fat diet given wild type mouse assessed as inhibition of food intake at 10 mg/kg, po qd for 2 days
# Type: functional
# Conditions: 48 h
# Outline: as §2
row,SMILES,inhibition in vivo at 10 mg/kg [%]
1,Cc1c(NC(=O)c2ccc(-c3ccc(F)cc3)cc2)ccc2cc(CN3CCCC3)cnc12,13.2

# System: not listed separately
# Assay: Half life in Fischer 344 rat at 0.3 mg/kg, iv
# Type: ADME, organism-based
# Set-up: dose 0.3 mg/kg, route intravenous
# Conditions: in vivo
row,SMILES,half-life [h]
1,Cc1c(NC(=O)c2ccc(-c3ccc(F)cc3)cc2)ccc2cc(CN3CCCC3)cnc12,7.7

# System: Brain
# Assay: AUC in Fischer 344 rat brain at 1 mg/kg, po
# Type: ADME, organism-based
# Set-up: dose 1 mg/kg, route oral
# Conditions: in vivo
row,SMILES,AUC [ng·h/g]
1,Cc1c(NC(=O)c2ccc(-c3ccc(F)cc3)cc2)ccc2cc(CN3CCCC3)cnc12,9343

# System: Mus musculus
# Assay: Antiobesity activity in high-fat diet given wild type mouse assessed as inhibition of food intake at 3 mg/kg, po qd for 2 days
# Type: functional
# Conditions: 48 h
# Outline: as §2
row,SMILES,inhibition in vivo at 3 mg/kg [%]
1,Cc1c(NC(=O)c2ccc(-c3ccc(F)cc3)cc2)ccc2cc(CN3CCCC3)cnc12,10.2

# Molecular target: T1, Melanin-concentrating hormone receptor 1 (Homo sapiens, UniProt Q99705)
# T1 sequence (Q99705 whole entry): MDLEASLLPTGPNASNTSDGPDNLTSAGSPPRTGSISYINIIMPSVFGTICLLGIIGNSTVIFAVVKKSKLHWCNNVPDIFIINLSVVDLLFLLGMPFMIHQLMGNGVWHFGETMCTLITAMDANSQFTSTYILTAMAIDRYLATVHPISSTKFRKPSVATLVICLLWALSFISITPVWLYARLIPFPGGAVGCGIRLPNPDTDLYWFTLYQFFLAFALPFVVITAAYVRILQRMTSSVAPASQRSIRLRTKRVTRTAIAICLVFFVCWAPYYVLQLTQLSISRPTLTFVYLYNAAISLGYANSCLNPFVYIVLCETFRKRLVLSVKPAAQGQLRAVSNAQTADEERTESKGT
# Assay: Antagonist activity at human MCHR1 expressed in CHO cells assessed as inhibition of MCH-induced [3H]arachidonic acid release […] by liquid scintillation counting
# Type: functional, cell-based
# Conditions: in the assay text read “45 mins” for “16 hrs”
# Outline: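 Human MCHR1-CHO cells seeded at 50 000/well, cultured 1 day, then loaded with [3H]arachidonic acid (0.2 μCi/well) for 16 h. Washed with DMEM containing 20 mM HEPES pH 7.4 and 0.2% BSA. Compound preincubated 30 min at 37 °C, MCH added, 45 min incubation, medium radioactivity by liquid scintillation.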
row,SMILES,IC50 [nM]
1,O=C(Nc1ccc2cc(CN3CCCC3)cnc2c1)c1ccc(-c2ccc(F)cc2)cc1,9.2
2,O=C(Nc1ccc2c(c1)OCC(CN1CCCC1)=C2)c1ccc(-c2ccc(F)cc2)cc1,10
3,Cc1c(NC(=O)c2ccc(-c3ccc(F)cc3)cc2)ccc2cc(CN3CCCC3)cnc12,2.8

# System: Mus musculus
# Assay: Antiobesity activity in MCHR1-deficient mouse assessed as inhibition of food intake at 3 mg/kg, po qd for 2 days
# Type: functional
# Conditions: 48 h
# Outline: as §2
row,SMILES,inhibition in vivo at 3 mg/kg [%]
1,Cc1c(NC(=O)c2ccc(-c3ccc(F)cc3)cc2)ccc2cc(CN3CCCC3)cnc12,4.1

# System: not listed separately
# Assay: Tmax in Fischer 344 rat brain at 1 mg/kg, po
# Type: ADME, organism-based
# Set-up: dose 1 mg/kg, route oral
# Conditions: not given
row,SMILES,Tmax [h]
1,Cc1c(NC(=O)c2ccc(-c3ccc(F)cc3)cc2)ccc2cc(CN3CCCC3)cnc12,8

# Molecular target: T2, 5-hydroxytryptamine receptor 2C (Homo sapiens, UniProt P28335)
# T2 sequence (P28335 whole entry): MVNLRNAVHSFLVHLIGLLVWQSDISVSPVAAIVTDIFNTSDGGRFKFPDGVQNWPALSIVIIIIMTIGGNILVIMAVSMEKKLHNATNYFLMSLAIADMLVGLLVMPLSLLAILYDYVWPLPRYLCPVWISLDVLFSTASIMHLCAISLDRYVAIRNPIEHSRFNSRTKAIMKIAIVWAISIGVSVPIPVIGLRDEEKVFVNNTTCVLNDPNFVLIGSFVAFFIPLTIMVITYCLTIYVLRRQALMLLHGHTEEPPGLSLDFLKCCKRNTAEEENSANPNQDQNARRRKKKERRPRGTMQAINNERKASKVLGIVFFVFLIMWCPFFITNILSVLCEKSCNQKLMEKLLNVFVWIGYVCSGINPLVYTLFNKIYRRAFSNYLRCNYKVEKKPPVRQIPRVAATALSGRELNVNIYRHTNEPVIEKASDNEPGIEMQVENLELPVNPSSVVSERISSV
# Assay: Displacement of [3H]mesulergine from human 5HT2C receptor expressed in CHO cells after 1 hr by scintillation counting
# Type: cell-based
# Conditions: not given
# Outline: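 Membranes from CHO cells stably expressing human 5-HT2c incubated 1 h at room temperature with [3H]mesulergine and compound at various concentrations. Terminated by GF/C filtration, filter radioactivity counted by scintillation. IC50 from one experiment in duplicate.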
row,SMILES,IC50 [nM]
1,O=C(Nc1ccc2cc(CN3CCCC3)cnc2c1)c1ccc(-c2ccc(F)cc2)cc1,160
2,O=C(Nc1ccc2c(c1)OCC(CN1CCCC1)=C2)c1ccc(-c2ccc(F)cc2)cc1,3.1
3,Cc1c(NC(=O)c2ccc(-c3ccc(F)cc3)cc2)ccc2cc(CN3CCCC3)cnc12,> 1000

# System: not listed separately
# Assay: Cmax in Fischer 344 rat brain at 1 mg/kg, po
# Type: ADME, organism-based
# Set-up: dose 1 mg/kg, route oral
# Conditions: not given
row,SMILES,Cmax [ng/g]
1,Cc1c(NC(=O)c2ccc(-c3ccc(F)cc3)cc2)ccc2cc(CN3CCCC3)cnc12,610

# System: Rattus norvegicus
# Assay: Antiobesity activity in high-fat diet fed Fischer 344 rat DIO model assessed as inhibition of food intake at 10 mg/kg, po after 6 hrs
# Type: functional
# Conditions: Fischer 344, 6 h
# Outline: (§3)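 Male 52-week-old F344/Jcl rats on high-fat diet from 5 weeks of age, housed singly, grouped by overnight food intake and body weight. Oral dosing at 15:00 in 0.5% methylcellulose suspension, 2 mL/kg, against vehicle controls; six rats per group.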
row,SMILES,inhibition in vivo at 10 mg/kg [%]
1,Cc1c(NC(=O)c2ccc(-c3ccc(F)cc3)cc2)ccc2cc(CN3CCCC3)cnc12,55.7

# System: not listed separately
# Assay: Bioavailability in Fischer 344 rat
# Type: ADME, organism-based
# Conditions: in vivo
row,SMILES,bioavailability [%]
1,Cc1c(NC(=O)c2ccc(-c3ccc(F)cc3)cc2)ccc2cc(CN3CCCC3)cnc12,39

# System: Rattus norvegicus
# Assay: Antiobesity activity in po dosed high-fat diet fed Fischer 344 rat DIO model assessed as inhibition of food intake after 17 hrs
# Type: functional, organism-based
# Conditions: not given
# Outline: as §3
row,SMILES,inhibition
1,Cc1c(NC(=O)c2ccc(-c3ccc(F)cc3)cc2)ccc2cc(CN3CCCC3)cnc12,Dose-dependent effect

# System: Rattus norvegicus
# Assay: Antiobesity activity in high-fat diet fed Fischer 344 rat DIO model assessed as inhibition of food intake at 1 mg/kg, po after 17 hrs
# Type: functional
# Conditions: Fischer 344, 17 h
# Outline: (§4)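 Male F344/Jcl rats, 52 weeks old, fed high-fat diet from 5 weeks of age, housed singly and acclimated to oral water dosing; grouped by overnight food intake and body weight. Single oral dose at 15:00 as 0.5% methylcellulose suspension, 2 mL/kg, six rats per group; vehicle controls. Cumulative food intake at 6 and 17 h; percent inhibition versus control, mean ± SD.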
row,SMILES,inhibition in vivo at 1 mg/kg [%]
1,Cc1c(NC(=O)c2ccc(-c3ccc(F)cc3)cc2)ccc2cc(CN3CCCC3)cnc12,15.5

# System: Rattus norvegicus
# Assay: Antiobesity activity in high-fat diet fed Fischer 344 rat DIO model assessed as inhibition of food intake at 10 mg/kg, po after 17 hrs
# Type: functional
# Conditions: Fischer 344, 17 h
# Outline: as §3
row,SMILES,inhibition in vivo at 10 mg/kg [%]
1,Cc1c(NC(=O)c2ccc(-c3ccc(F)cc3)cc2)ccc2cc(CN3CCCC3)cnc12,45.8

# System: not listed separately
# Assay: AUC in Fischer 344 rat at 1 mg/kg, po
# Type: ADME, organism-based
# Set-up: dose 1 mg/kg, route oral
# Conditions: plasma
row,SMILES,AUC [ng·h/mL]
1,Cc1c(NC(=O)c2ccc(-c3ccc(F)cc3)cc2)ccc2cc(CN3CCCC3)cnc12,160

# System: not listed separately
# Assay: Total clearance in Fischer 344 rat at 0.3 mg/kg, iv
# Type: ADME, organism-based
# Set-up: dose 0.3 mg/kg, route intravenous
# Conditions: in vivo
row,SMILES,clearance [mL/min/kg]
1,Cc1c(NC(=O)c2ccc(-c3ccc(F)cc3)cc2)ccc2cc(CN3CCCC3)cnc12,40

# Molecular target: T1, Melanin-concentrating hormone receptor 1
# Assay: Displacement of [125I]MCH from human MCHR1 expressed in CHO cells after 1 hr by scintillation counting
# Type: cell-based
# Conditions: not given
# Outline: as §1
row,SMILES,IC50 [nM]
1,O=C(Nc1ccc2cc(CN3CCCC3)cnc2c1)c1ccc(-c2ccc(F)cc2)cc1,2.8
2,O=C(Nc1ccc2c(c1)OCC(CN1CCCC1)=C2)c1ccc(-c2ccc(F)cc2)cc1,0.91
3,Cc1c(NC(=O)c2ccc(-c3ccc(F)cc3)cc2)ccc2cc(CN3CCCC3)cnc12,0.54

# System: not listed separately
# Assay: Tmax in Fischer 344 rat at 1 mg/kg, po
# Type: ADME, organism-based
# Set-up: dose 1 mg/kg, route oral
# Conditions: in vivo
row,SMILES,Tmax [h]
1,Cc1c(NC(=O)c2ccc(-c3ccc(F)cc3)cc2)ccc2cc(CN3CCCC3)cnc12,4

# System: Rattus norvegicus
# Assay: Antiobesity activity in high-fat diet fed Fischer 344 rat DIO model assessed as inhibition of food intake at 3 mg/kg, po after 17 hrs
# Type: functional
# Conditions: Fischer 344, 17 h
# Outline: as §3
row,SMILES,inhibition in vivo at 3 mg/kg [%]
1,Cc1c(NC(=O)c2ccc(-c3ccc(F)cc3)cc2)ccc2cc(CN3CCCC3)cnc12,28.9

# System: not listed separately
# Assay: Cmax in Fischer 344 rat at 1 mg/kg, po
# Type: ADME, organism-based
# Set-up: dose 1 mg/kg, route oral
# Conditions: in vivo
row,SMILES,Cmax [ng/mL]
1,Cc1c(NC(=O)c2ccc(-c3ccc(F)cc3)cc2)ccc2cc(CN3CCCC3)cnc12,9

# System: Rattus norvegicus
# Assay: Antiobesity activity in high-fat diet fed Fischer 344 rat DIO model assessed as inhibition of food intake at 1 mg/kg, po after 6 hrs
# Type: functional
# Conditions: Fischer 344, 6 h
# Outline: as §4
row,SMILES,inhibition in vivo at 1 mg/kg [%]
1,Cc1c(NC(=O)c2ccc(-c3ccc(F)cc3)cc2)ccc2cc(CN3CCCC3)cnc12,18.8

# System: not listed separately
# Assay: Volume of distribution at the steady state in Fischer 344 rat at 0.3 mg/kg, iv
# Type: ADME, organism-based
# Set-up: dose 0.3 mg/kg, route intravenous
# Conditions: in vivo, read-out: Vdss
row,SMILES,Vd [L/kg]
1,Cc1c(NC(=O)c2ccc(-c3ccc(F)cc3)cc2)ccc2cc(CN3CCCC3)cnc12,20

# System: Rattus norvegicus
# Assay: Antiobesity activity in high-fat diet fed Fischer 344 rat DIO model assessed as inhibition of food intake at 3 mg/kg, po after 6 hrs
# Type: functional
# Conditions: Fischer 344, 6 h
# Outline: as §3
row,SMILES,inhibition in vivo at 3 mg/kg [%]
1,Cc1c(NC(=O)c2ccc(-c3ccc(F)cc3)cc2)ccc2cc(CN3CCCC3)cnc12,36.7
